Assay results reported in ChEMBL document CHEMBL1135047, “Discovery of 5-hydroxyalkyl-4-phenylpyridines as a new class of glucagon receptor antagonists” (Bioorg Med Chem Lett, 2002).

Assays:
Glucagon receptor [1] = molecular target: T1, Glucagon receptor (Homo sapiens, UniProt P47871); test: Inhibitory concentration against cAMP production in hGR-CHO cells; type: functional, cell-based
Outline: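 hGR-CHO cells grown to confluency, preincubated 10 min at 37 °C in assay buffer, then 10 min with 100 µM isobutylmethylxanthine. Test compound at 10 nM to 10 µM final, then glucagon at 10 pM final; 15 min incubation. Stopped with 65% ethanol; extracted cAMP measured by SPA assay. DMSO 0.1% control.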

Glucagon receptor [2] = molecular target: T1, Glucagon receptor; test: Inhibitory concentration against binding to the human glucagon receptor (hGR)

T1 sequence (P47871 whole entry): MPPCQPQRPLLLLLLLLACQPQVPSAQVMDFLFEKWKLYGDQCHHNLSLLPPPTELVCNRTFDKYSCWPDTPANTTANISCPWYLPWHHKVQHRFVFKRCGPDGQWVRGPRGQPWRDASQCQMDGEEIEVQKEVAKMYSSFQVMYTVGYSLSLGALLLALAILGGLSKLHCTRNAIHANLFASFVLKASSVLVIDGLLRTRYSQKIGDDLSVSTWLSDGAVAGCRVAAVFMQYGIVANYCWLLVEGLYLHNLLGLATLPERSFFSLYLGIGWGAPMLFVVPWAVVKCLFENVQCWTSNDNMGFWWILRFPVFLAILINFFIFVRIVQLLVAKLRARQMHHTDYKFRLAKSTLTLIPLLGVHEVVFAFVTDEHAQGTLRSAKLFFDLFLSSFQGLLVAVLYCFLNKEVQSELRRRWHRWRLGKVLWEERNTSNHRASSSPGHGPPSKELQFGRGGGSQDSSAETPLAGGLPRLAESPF

SMILES | IC50 (Glucagon receptor [1]) [nM] | IC50 (Glucagon receptor [2]) [µM]
CC(C)=Cc1c(C(C)C)nc(C(C)C)c(CO)c1-c1ccc(F)cc1 | 2000 | 7
C=Cc1c(C(C)C)nc(C(C)C)c(CO)c1-c1ccc(F)cc1 |  | 6
COC(=O)c1c(C(C)C)nc(C(C)C)c(CO)c1-c1ccc(F)cc1 |  | 9.5
CCCCCc1c(CC)nc(CC)c(CO)c1-c1ccccc1 |  | 20
CCCCCc1c(C(C)C)nc(C(C)C)c(C(C)O)c1-c1ccc(F)cc1 (configuration not stated) |  | 0.3
CCCCCc1c(C)nc(C)c(CO)c1-c1ccccc1 |  | > 20
CCCCc1c(C(C)C)nc(C(C)C)c(C(C)O)c1-c1ccc(F)cc1 (configuration not stated) |  | 0.25
CCCCCCc1c(C(C)C)nc(C(C)C)c(CO)c1-c1ccc(F)cc1 |  | 0.35
CCCCCc1c(C(C)C)nc(C(C)C)c(CO)c1-c1ccc(F)cc1 |  | 0.7
CCCCCc1c(C(C)C)nc(C(C)C)c(CO)c1-c1ccccc1 |  | 1.4
CCc1c(C(C)C)nc(C(C)C)c(CO)c1-c1ccccc1 |  | 1.8
CC(C)c1nc(C(C)C)c(CO)c(-c2ccc(F)cc2)c1CO |  | > 20
CCc1c(C)nc(C)c(CO)c1-c1ccccc1 |  | > 20
CCc1nc(CC)c(CO)c(-c2ccccc2)c1CC |  | > 20
COCc1c(C(C)C)nc(C(C)C)c(CO)c1-c1ccc(F)cc1 |  | 9
CCCCCc1c(C(C)C)nc(C(C)C)c([C@@H](C)O)c1-c1ccc(F)cc1 (single isomer, unassigned) |  | 0.15
